Molecular target: Metabotropic glutamate receptor 5 (Rattus norvegicus, UniProt P31424)
Assay: Antagonist activity at rat mGlu5 receptor expressed in CHO cells assessed as inhibition of quisqualate-stimulated calcium mobilization
Assay type: functional, cell-based
Conditions: not given; call rule not given here
How it was run: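 CHO cells stably expressing rat mGlu5; inhibition of quisqualate-stimulated calcium mobilization read by FLIPR. Values are geometric means of two or more experiments.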

Metabotropic glutamate receptor 5, sequence (P31424 whole entry): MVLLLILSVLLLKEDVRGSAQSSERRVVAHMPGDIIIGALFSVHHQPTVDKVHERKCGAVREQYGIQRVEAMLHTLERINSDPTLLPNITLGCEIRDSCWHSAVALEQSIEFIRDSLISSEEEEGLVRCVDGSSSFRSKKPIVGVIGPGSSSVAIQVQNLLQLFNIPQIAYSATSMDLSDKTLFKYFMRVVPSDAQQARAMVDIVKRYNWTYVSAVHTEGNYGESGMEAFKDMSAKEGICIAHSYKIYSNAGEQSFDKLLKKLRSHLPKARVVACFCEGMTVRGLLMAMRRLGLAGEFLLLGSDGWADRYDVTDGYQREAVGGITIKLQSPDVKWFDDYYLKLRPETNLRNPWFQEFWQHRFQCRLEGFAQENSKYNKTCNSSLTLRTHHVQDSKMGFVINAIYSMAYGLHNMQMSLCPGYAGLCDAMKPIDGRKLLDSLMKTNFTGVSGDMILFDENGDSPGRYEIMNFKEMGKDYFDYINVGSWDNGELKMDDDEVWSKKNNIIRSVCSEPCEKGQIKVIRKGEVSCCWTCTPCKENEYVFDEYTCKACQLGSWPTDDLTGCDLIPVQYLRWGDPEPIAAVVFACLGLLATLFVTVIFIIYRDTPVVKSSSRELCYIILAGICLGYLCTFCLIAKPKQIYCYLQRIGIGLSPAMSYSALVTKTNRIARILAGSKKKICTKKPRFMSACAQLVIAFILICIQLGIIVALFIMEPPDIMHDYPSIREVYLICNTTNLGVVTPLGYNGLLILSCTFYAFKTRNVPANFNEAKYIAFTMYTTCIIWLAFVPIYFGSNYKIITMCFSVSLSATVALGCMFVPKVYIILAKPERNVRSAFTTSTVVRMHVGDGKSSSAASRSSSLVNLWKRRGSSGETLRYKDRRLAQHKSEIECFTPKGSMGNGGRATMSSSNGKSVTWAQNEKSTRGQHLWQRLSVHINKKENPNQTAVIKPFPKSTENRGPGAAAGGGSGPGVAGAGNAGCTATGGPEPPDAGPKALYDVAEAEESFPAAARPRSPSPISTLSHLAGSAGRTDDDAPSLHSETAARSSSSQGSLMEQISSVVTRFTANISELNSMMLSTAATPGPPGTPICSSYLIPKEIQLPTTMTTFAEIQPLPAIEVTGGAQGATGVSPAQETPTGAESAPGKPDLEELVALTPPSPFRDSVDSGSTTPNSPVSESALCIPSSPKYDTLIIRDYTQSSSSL

Point of comparison: `Cc1cccc(-c2cnc3cccnc3c2)c1`, IC50 15700 nM. Against it:
- c1ccc(-c2ccc3cccnc3n2)cc1 — 8.5-fold lower, 1840 nM
- N#Cc1cccc(-c2ccc3cccnc3n2)c1 — 140-fold lower, 115 nM
- Cc1ccc(-c2ccc3cccnc3n2)cc1C — 350-fold lower, 45 nM
- c1ccc(-c2cc3ncccc3cn2)cc1 — higher, > 30000 nM
- Cc1cccc(-c2ccc3ccc(C)nc3n2)c1 — 57-fold lower, 277 nM
- Cc1cc(C)cc(-c2cnc3cccnc3c2)c1 — higher, > 30000 nM
- Cc1ccc2ccc(-c3cccc(C#N)c3)nc2n1 — 33-fold lower, 480 nM
- Cc1ccc2ccc(-c3cc(F)cc(F)c3)nc2n1 — 87-fold lower, 181 nM
- COc1cc(OC)cc(-c2cc3ncccc3cn2)c1 — 2.6-fold lower, 6070 nM
- Cc1ccc(-c2cnc3cccnc3c2)cc1C — within 1.5-fold, 12000 nM
- Cc1ccc2cnc(-c3ccccc3)cc2n1 — higher, > 30000 nM
- Cc1cccc(-c2cc3nc(C)ccc3cn2)c1 — 23-fold lower, 676 nM
- Cc1ccc2ccc(-c3cccc(Br)c3)nc2n1 — 330-fold lower, 47.9 nM
- COc1cccc(-c2cc3nc(C)ccc3cn2)c1 — 2-fold lower, 7900 nM
- COc1cc(OC)cc(-c2cc3nc(C)ccc3cn2)c1 — 46-fold lower, 345 nM
- COc1cc(C#N)cc(-c2cc3nc(C)ccc3cn2)c1 — 2500-fold lower, 6.19 nM
- Cc1cccc(-c2cc3ncccc3cn2)c1 — 12-fold lower, 1270 nM
- Cc1cc(F)cc(-c2cc3ncccc3cn2)c1 — 2.4-fold lower, 6570 nM
- N#Cc1cc(F)cc(-c2cc3ncccc3cn2)c1 — 9.9-fold lower, 1590 nM
- COCOc1cc(C#N)cc(-c2cc3ncccc3cn2)c1 — 34-fold lower, 468 nM
- COc1cc(OC)cc(-c2ccc3cccnc3n2)c1 — 230-fold lower, 67 nM
- Cc1cc(F)cc(-c2cc3nc(C)ccc3cn2)c1 — 5.4-fold lower, 2930 nM
- N#Cc1cccc(-c2cnc3cccnc3c2)c1 — within 1.5-fold, 18600 nM
- COc1cc(C#N)cc(-c2cc3ncccc3cn2)c1 — 230-fold lower, 68 nM
- Cc1cccc(-c2ccc3cccnc3n2)c1 — 70-fold lower, 225 nM
- Cc1ccc2ccc(-c3cccc(Cl)c3)nc2n1 — 89-fold lower, 177 nM
- COc1cc(C#N)cc(-c2cnc3cccnc3c2)c1 — 290-fold lower, 55 nM
- COc1cc(OC)cc(-c2ccc3ccc(C)nc3n2)c1 — 300-fold lower, 51.7 nM
- Cc1ccc2ccc(-c3ccccc3)nc2n1 — 24-fold lower, 664 nM

Test system: Rattus norvegicus
Assay: Inhibition of change in hind paw weight distribution in monosodium iodoacetate-induced osteoarthritis rat model at 10 mg/kg, ip after 6 hrs
Assay type: organism-based
Parameters: dose 10 mg/kg, route intraperitoneal
Conditions: in vivo

With `COc1cc(OC)cc(-c2ccc3ccc(C)nc3n2)c1` the Activity was “Active”.

Test system: Rattus norvegicus
Assay: Inhibition of change in hind paw weight distribution in monosodium iodoacetate-induced osteoarthritis rat model at 10 mg/kg, ip after 4 hrs
Assay type: organism-based
Parameters: dose 10 mg/kg, route intraperitoneal
Conditions: in vivo

`COc1cc(OC)cc(-c2ccc3ccc(C)nc3n2)c1` was tested, and the Activity was “Active”.

Test system: Rattus norvegicus
Assay: Inhibition of change in hind paw weight distribution in monosodium iodoacetate-induced osteoarthritis rat model at 10 mg/kg, ip after 2 hrs
Assay type: organism-based
Parameters: dose 10 mg/kg, route intraperitoneal
Conditions: in vivo

For `COc1cc(OC)cc(-c2ccc3ccc(C)nc3n2)c1`, the Activity was “Active”.
